# Measured values published in ChEMBL document CHEMBL1759883, “Synthesis and biological evaluation of indazole derivatives” (Eur J Med Chem, 2011).
# Columns and labels:
# [1] = biological target: Nitric oxide synthase, inducible (Rattus norvegicus) (UniProt Q06518); assay: Inhibition of iNOS in LPS-stimulated Wistar rat lung assessed as inhibition of [3H]L-arginine to [3H]L-citrulline conversion at 1 mM by liquid scintillation counting
# Procedure, shortened: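 Lungs from male Wistar rats (220–250 g) taken 6 h after i.v. LPS (10 mg/kg in saline), homogenized in Tris buffer pH 7.6 with protease inhibitors, and spun at 2500g. The supernatant was incubated 30 min at 37 °C with 10 µM L-arginine plus 40 nM L-³H-arginine, cofactors, 0.75 mM NADPH (final) and 10 mM EDTA. ³H-citrulline was isolated on Dowex-50W; compounds at 1 mM.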
# [2] = biological target: Nitric oxide synthase 1 (Rattus norvegicus) (UniProt P29476); assay: Inhibition of nNOS in untreated Wistar rat striata assessed as inhibition of [3H]L-arginine to [3H]L-citrulline conversion at 1 mM by liquid scintillation counting
# Rattus norvegicus = species on record: Rattus norvegicus; assay: Selectivity ratio of inhibition of iNOS in Wistar rat lung to inhibition of nNOS in Wistar rat striata
# Nitric oxide synthase 1 = Nitric oxide synthase 1 (Rattus norvegicus, UniProt P29476); assay: Inhibition of nNOS in untreated Wistar rat striata assessed as inhibition of [3H]L-arginine to [3H]L-citrulline conversion by liquid scintillation counting
# Sequence of Nitric oxide synthase 1 (P29476 whole entry): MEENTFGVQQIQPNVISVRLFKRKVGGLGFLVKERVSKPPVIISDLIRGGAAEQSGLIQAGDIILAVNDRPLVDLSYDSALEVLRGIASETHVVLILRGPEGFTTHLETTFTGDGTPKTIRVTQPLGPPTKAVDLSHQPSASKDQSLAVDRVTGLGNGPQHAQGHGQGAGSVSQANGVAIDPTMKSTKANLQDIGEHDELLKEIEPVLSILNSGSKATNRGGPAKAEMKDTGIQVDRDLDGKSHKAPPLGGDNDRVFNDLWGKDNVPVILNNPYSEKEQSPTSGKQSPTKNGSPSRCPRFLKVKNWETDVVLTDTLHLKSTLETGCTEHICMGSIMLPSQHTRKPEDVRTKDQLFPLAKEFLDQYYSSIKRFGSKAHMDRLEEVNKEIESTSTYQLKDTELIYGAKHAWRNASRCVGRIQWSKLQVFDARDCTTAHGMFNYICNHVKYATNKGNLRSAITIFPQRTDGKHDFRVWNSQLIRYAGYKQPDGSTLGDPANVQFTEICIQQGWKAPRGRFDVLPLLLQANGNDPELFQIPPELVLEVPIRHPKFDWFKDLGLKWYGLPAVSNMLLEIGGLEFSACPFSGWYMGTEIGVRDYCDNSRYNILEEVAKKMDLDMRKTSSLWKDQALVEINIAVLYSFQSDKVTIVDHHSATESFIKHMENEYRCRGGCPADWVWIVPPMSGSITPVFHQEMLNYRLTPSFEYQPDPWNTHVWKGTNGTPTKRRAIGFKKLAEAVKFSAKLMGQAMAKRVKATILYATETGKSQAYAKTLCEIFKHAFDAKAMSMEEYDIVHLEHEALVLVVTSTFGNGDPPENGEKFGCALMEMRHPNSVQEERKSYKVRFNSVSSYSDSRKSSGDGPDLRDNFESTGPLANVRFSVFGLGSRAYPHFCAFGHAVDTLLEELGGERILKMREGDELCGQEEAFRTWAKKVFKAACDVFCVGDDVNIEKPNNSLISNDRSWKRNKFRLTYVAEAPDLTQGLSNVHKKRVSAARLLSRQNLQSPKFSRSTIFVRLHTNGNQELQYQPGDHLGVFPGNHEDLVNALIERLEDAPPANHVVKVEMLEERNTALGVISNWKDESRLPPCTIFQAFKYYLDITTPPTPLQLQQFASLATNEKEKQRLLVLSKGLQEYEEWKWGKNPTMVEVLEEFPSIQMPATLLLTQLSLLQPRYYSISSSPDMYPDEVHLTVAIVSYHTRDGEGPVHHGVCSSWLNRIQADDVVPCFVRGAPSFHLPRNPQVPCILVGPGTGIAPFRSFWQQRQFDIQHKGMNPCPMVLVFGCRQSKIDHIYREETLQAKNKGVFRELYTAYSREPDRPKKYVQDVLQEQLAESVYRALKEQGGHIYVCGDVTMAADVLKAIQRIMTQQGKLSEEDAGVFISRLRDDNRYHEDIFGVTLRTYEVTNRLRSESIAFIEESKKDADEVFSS
# Sequence of Nitric oxide synthase, inducible (Rattus norvegicus) (Q06518 whole entry): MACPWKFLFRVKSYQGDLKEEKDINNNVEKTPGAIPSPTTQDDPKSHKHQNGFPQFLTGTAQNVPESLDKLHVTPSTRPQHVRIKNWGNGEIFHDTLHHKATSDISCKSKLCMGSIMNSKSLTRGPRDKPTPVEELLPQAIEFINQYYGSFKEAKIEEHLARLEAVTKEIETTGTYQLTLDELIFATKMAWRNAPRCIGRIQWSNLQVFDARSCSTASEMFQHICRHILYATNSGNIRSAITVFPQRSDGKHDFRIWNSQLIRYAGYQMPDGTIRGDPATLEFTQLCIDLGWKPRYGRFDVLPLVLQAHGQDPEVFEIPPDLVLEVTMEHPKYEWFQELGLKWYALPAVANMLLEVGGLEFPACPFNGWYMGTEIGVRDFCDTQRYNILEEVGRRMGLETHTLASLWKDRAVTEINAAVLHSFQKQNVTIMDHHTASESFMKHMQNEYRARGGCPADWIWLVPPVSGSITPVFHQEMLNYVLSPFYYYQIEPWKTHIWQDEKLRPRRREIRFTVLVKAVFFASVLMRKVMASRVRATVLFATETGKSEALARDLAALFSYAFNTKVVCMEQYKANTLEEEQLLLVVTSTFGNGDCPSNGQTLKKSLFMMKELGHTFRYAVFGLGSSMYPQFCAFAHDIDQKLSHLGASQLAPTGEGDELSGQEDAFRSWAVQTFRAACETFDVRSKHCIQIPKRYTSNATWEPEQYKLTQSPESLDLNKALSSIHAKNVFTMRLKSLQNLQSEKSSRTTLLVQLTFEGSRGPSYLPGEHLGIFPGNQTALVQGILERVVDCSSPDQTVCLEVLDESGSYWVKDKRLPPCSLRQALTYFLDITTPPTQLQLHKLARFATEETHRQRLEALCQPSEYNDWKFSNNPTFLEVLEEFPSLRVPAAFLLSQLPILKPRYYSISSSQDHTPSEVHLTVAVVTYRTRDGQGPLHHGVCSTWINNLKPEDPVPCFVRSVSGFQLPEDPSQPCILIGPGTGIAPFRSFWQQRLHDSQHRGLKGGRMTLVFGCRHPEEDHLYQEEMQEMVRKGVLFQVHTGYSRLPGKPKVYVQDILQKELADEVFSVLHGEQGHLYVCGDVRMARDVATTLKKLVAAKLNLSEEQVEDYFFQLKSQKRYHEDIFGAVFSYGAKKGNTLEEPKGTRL
# Sequence of Nitric oxide synthase 1 (Rattus norvegicus) (P29476 whole entry): as the sequence (P29476 whole entry) above
Compound,inhibition [1] [%],inhibition [2] [%],Ratio (Rattus norvegicus),IC50 (Nitric oxide synthase 1) [µM]
Cc1n[nH]c2c(F)c(F)c([N+](=O)[O-])cc12,95.6,85.4,,
Oc1n[nH]c2c(F)c(F)ccc12,89.1,57.1,,
Cc1n[nH]c2c([N+](=O)[O-])c(F)cc(F)c12,92,90,,
CCOC(=O)c1c(F)c(F)c2c(O)n[nH]c2c1F,53.5,10.2,,
O=C(O)c1c(F)c(F)c(F)c2c(O)n[nH]c12,40.7,11.1,,
CCc1n[nH]c2ccccc12,,18.8,,
Cc1n[nH]c2c(F)c(F)ccc12,69.2,58.4,,
COC(=O)c1c(F)c(F)c2[nH]nc(O)c2c1F,48.9,13.3,,
Fc1c(F)c(F)c(-c2n[nH]c3c(F)c(F)c(F)c(F)c23)c(F)c1F,,,10,
N#Cc1cccc2cn[nH]c12,80,88,,
Fc1c(F)c(F)c2[nH]ncc2c1F,98.7,43.3,2,
CCOC(=O)c1c(F)c(F)c2[nH]nc(O)c2c1F,51.8,2.5,,
COC(=O)c1c(F)c(F)c(F)c2[nH]nc(O)c12,22.6,6.3,,
COc1cccc2c[nH]nc12,70,,,
O=[N+]([O-])c1cccc2c(O)n[nH]c12,8.2,18.9,,
O=c1[nH][nH]c2ccccc12,,,,> 1000
COC(=O)c1c(F)c(F)c2c(O)n[nH]c2c1F,46.2,19.7,,
FC(F)(F)c1n[nH]c2ccccc12,80.1,69.9,,
c1ccc2[nH]ncc2c1,45,11.2,,
O=[N+]([O-])c1c(F)cc(F)c2c(O)n[nH]c12,91,14.9,6,
O=C(O)c1c(F)c(F)c(F)c2[nH]nc(O)c12,62.6,1.8,35,
O=C(O)c1c(F)c(F)c2c(O)n[nH]c2c1F,42,5.4,,
Oc1n[nH]c2cc(F)cc(F)c12,48.1,11.1,,
Cc1n[nH]c2cc(F)cc(F)c12,74.3,52.1,,
O=C(O)c1c(F)c(F)c2[nH]nc(O)c2c1F,16.3,12.1,,
Oc1n[nH]c2ccccc12,55.1,31.4,,
COC(=O)c1c(F)c(F)c(F)c2c(O)n[nH]c12,49.6,5.1,,
CCOC(=O)c1c(F)c(F)c(F)c2[nH]nc(O)c12,38.7,1.2,,
CCOC(=O)c1c(F)c(F)c(F)c2c(O)n[nH]c12,43.7,5.6,,
Cc1n[nH]c2ccccc12,77.4,33.7,,
